Results as given in ChEMBL document CHEMBL1142454, “Synthesis and evaluation of novel 4-amino-4,6-androstadiene-3,17-dione: an analog of formestane” (2008).

Experiments:
Parameters in all cases: scale not given: the % may be the effect or the level left
LOX IMVI = assay: Antitumor activity against human LOXIMVI cells assessed as reduction of cell growth at 10 uM after 48 hrs by SRB assay; format: functional
Summary of the method: (§1)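 NCI 60-cell-line primary screen, single dose 10^-5 M (final). Cells grown in RPMI 1640 with 5% FBS and 2 mM L-glutamine, seeded at 5000–40,000 cells/well and preincubated 24 h at 37 °C, 5% CO2. Compound is dissolved in DMSO, diluted in medium with gentamicin, and exposed 48 h. Cells are fixed with 10% TCA (final) and stained with 0.4% SRB; absorbance is read at 515 nm. Readout is growth percentage.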

OVCAR-3 = assay: Antitumor activity against human OVCAR-3 cells assessed as reduction of cell growth at 10 uM after 48 hrs by SRB assay; format: functional; summary of the method: as §1
SK-OV-3 = assay: Antitumor activity against human SKOV3 cells assessed as reduction of cell growth at 10 uM after 48 hrs by SRB assay; format: functional; summary of the method: as §1
TK-10 = assay: Antitumor activity against human TK-10 cells assessed as reduction of cell growth at 10 uM after 48 hrs by SRB assay; format: functional
Summary of the method: (§2)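 NCI-60 one-dose primary screen at 10^-5 M final. Cells grown in RPMI 1640 with 5% FBS and 2 mM L-glutamine, plated at 5000–40,000 cells/well and preincubated 24 h at 37 °C, 5% CO2. Drug stocks in DMSO, diluted in medium with gentamicin. Exposure 48 h, then fixed in situ with TCA (10% final) for 60 min at 4 °C. Stained with 0.4% SRB in 1% acetic acid, bound dye solubilized in 10 mM trizma base, absorbance read at 515 nm. Reported as mean growth percent; negative values indicate cell kill.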

ACHN = assay: Antitumor activity against human ACHN cells assessed as reduction of cell growth at 10 uM after 48 hrs by SRB assay; format: functional; summary of the method: as §1
[1] = Antitumor activity against human 786-O cells assessed as reduction of cell growth at 10 uM after 48 hrs by SRB assay; format: functional, 786-0; summary of the method: as §1
NCI-H322M = assay: Antitumor activity against human NCI-H322M cells assessed as reduction of cell growth at 10 uM after 48 hrs by SRB assay; format: functional; summary of the method: as §1
PC-3 = assay: Antitumor activity against human PC-3 cells assessed as reduction of cell growth at 10 uM after 48 hrs by SRB assay; format: functional; summary of the method: as §1
[2] = Antitumor activity against human HCT 116 cells assessed as reduction of cell growth at 10 uM after 48 hrs by SRB assay; format: functional; summary of the method: as §1
SF-539 = assay: Antitumor activity against human SF-539 cells assessed as reduction of cell growth at 10 uM after 48 hrs by SRB assay; format: functional; summary of the method: as §1
HT-29 = assay: Antitumor activity against human HT-29 cells assessed as reduction of cell growth at 10 uM after 48 hrs by SRB assay; format: functional; summary of the method: as §1
K562 = assay: Antitumor activity against human K-562 cells assessed as reduction of cell growth at 10 uM after 48 hrs by SRB assay; format: functional; summary of the method: as §1
SF-268 = assay: Antitumor activity against human SF-268 cells assessed as reduction of cell growth at 10 uM after 48 hrs by SRB assay; format: functional; summary of the method: as §1
[3] = Antitumor activity against human Hs 578T cells assessed as reduction of cell growth at 10 uM after 48 hrs by SRB assay; format: functional; summary of the method: as §1
MDA-MB-435 = assay: Antitumor activity against human MDA-MB-435 cells assessed as reduction of cell growth at 10 uM after 48 hrs by SRB assay; format: functional; summary of the method: as §1
NCI-H460 = assay: Antitumor activity against human NCI-H460 cells assessed as reduction of cell growth at 10 uM after 48 hrs by SRB assay; format: functional; summary of the method: as §1
IGROV-1 = assay: Antitumor activity against human IGROV1 cells assessed as reduction of cell growth at 10 uM after 48 hrs by SRB assay; format: functional; summary of the method: as §1
OVCAR-8 = assay: Antitumor activity against human OVCAR8 cells assessed as reduction of cell growth at 10 uM after 48 hrs by SRB assay; format: functional; summary of the method: as §1
HCT-15 = assay: Antitumor activity against human HCT-15 cells assessed as reduction of cell growth at 10 uM after 48 hrs by SRB assay; format: functional; summary of the method: as §1
RXF 393 = assay: Antitumor activity against human RXF 393 cells assessed as reduction of cell growth at 10 uM after 48 hrs by SRB assay; format: functional; summary of the method: as §1
HCC 2998 = assay: Antitumor activity against human HCC2998 cells assessed as reduction of cell growth at 10 uM after 48 hrs by SRB assay; format: functional; summary of the method: as §1
HOP-92 = assay: Antitumor activity against human HOP-92 cells assessed as reduction of cell growth at 10 uM after 48 hrs by SRB assay; format: functional; summary of the method: as §1
OVCAR-4 = assay: Antitumor activity against human OVCAR4 cells assessed as reduction of cell growth at 10 uM after 48 hrs by SRB assay; format: functional; summary of the method: as §1
T47D = assay: Antitumor activity against human T47D cells assessed as reduction of cell growth at 10 uM after 48 hrs by SRB assay; format: functional; summary of the method: as §2
SF-295 = assay: Antitumor activity against human SF-295 cells assessed as reduction of cell growth at 10 uM after 48 hrs by SRB assay; format: functional; summary of the method: as §1
M14 = assay: Antitumor activity against human M14 cells assessed as reduction of cell growth at 10 uM after 48 hrs by SRB assay; format: functional; summary of the method: as §1
EKVX = assay: Antitumor activity against human EKVX cells assessed as reduction of cell growth at 10 uM after 48 hrs by SRB assay; format: functional; summary of the method: as §1
HL-60(TB) = assay: Antitumor activity against human HL-60(TB) cells assessed as reduction of cell growth at 10 uM after 48 hrs by SRB assay; format: functional; summary of the method: as §1
CAKI-1 = assay: Antitumor activity against human Caki-1 cells assessed as reduction of cell growth at 10 uM after 48 hrs by SRB assay; format: functional; summary of the method: as §1
DU-145 = assay: Antitumor activity against human DU145 cells assessed as reduction of cell growth at 10 uM after 48 hrs by SRB assay; format: functional; summary of the method: as §1
Malme-3M = assay: Antitumor activity against human MALME-3M cells assessed as reduction of cell growth at 10 uM after 48 hrs by SRB assay; format: functional; summary of the method: as §1
CCRF-CEM = assay: Antitumor activity against human CCRF-CEM cells assessed as reduction of cell growth at 10 uM after 48 hrs by SRB assay; format: functional; summary of the method: as §1
COLO 205 = assay: Antitumor activity against human COLO205 cells assessed as reduction of cell growth at 10 uM after 48 hrs by SRB assay; format: functional; summary of the method: as §1
MCF7 = assay: Antitumor activity against human MCF7 cells assessed as reduction of cell growth at 10 uM after 48 hrs by SRB assay; format: functional; summary of the method: as §1
BT-549 = assay: Antitumor activity against human BT-549 cells assessed as reduction of cell growth at 10 uM after 48 hrs by SRB assay; format: functional; summary of the method: as §1
A498 = assay: Antitumor activity against human A-498 cells assessed as reduction of cell growth at 10 uM after 48 hrs by SRB assay; format: functional; summary of the method: as §1
SK-MEL-5 = assay: Antitumor activity against human SK-MEL-5 cells assessed as reduction of cell growth at 10 uM after 48 hrs by SRB assay; format: functional; summary of the method: as §1
SR = assay: Antitumor activity against human SR cells assessed as reduction of cell growth at 10 uM after 48 hrs by SRB assay; format: functional; summary of the method: as §2

Structure (SMILES)	Activity (LOX IMVI) [%]	Activity (OVCAR-3) [%]	Activity (SK-OV-3) [%]	Activity (TK-10) [%]	Activity (ACHN) [%]	Activity [1] [%]	Activity (NCI-H322M) [%]	Activity (PC-3) [%]	Activity [2] [%]	Activity (SF-539) [%]	Activity (HT-29) [%]	Activity (K562) [%]	Activity (SF-268) [%]	Activity [3] [%]	Activity (MDA-MB-435) [%]	Activity (NCI-H460) [%]	Activity (IGROV-1) [%]	Activity (OVCAR-8) [%]	Activity (HCT-15) [%]	Activity (RXF 393) [%]	further results
C[C@]12CCC(=O)C(N)=C1C=C[C@@H]1[C@@H]2CC[C@]2(C)C(=O)CC[C@@H]12.Cl	60.57	64.57	120.27	85.59	88.16	89.28	88.38	46.51	6.15	82.75	51.17	-26.94	89.03	112.26	112.52	83.77	49.46	44.03	72.99	95.21	Activity (HCC 2998): 96.01%; Activity (HOP-92): 61.94%; Activity (OVCAR-4): 61.98%; Activity (T47D): 73.66%; Activity (SF-295): 105.1%; Activity (M14): 79.51%; Activity (EKVX): 97.99%; Activity (HL-60(TB)): 52.53%; Activity (CAKI-1): 84.08%; Activity (DU-145): 62.36%; Activity (Malme-3M): 70.81%; Activity (CCRF-CEM): 6.62%; Activity (COLO 205): 121.26%; Activity (MCF7): -15.97%; Activity (BT-549): 82.63%; Activity (A498): 99.19%; Activity (SK-MEL-5): 69.71%
C[C@]12CCC(=O)C(Oc3ccccc3)=C1CC[C@@H]1[C@@H]2CC[C@]2(C)C(=O)CC[C@@H]12	101.44	121.39	117.4	122.99	105.72	100.78	106.72	89.25	99.87	106.75	100.27	86.08	113.44	103.5	113.61	77.42	55.73	93.48	94.74	107.93	Activity (SR): 66.91%; Activity (HCC 2998): 128.78%; Activity (HOP-92): 87.06%; Activity (OVCAR-4): 100.72%; Activity (T47D): 116.7%; Activity (SF-295): 124.31%; Activity (M14): 102.62%; Activity (EKVX): 104.06%; Activity (HL-60(TB)): 105.95%; Activity (CAKI-1): 112.48%; Activity (DU-145): 107.32%; Activity (Malme-3M): 120.52%; Activity (CCRF-CEM): 90.45%; Activity (COLO 205): 115.44%; Activity (MCF7): 103.22%; Activity (BT-549): 110.1%; Activity (A498): 103%; Activity (SK-MEL-5): 94.23%
